Biological target: T1, Type-1 angiotensin II receptor A (Rattus norvegicus, UniProt P25095)
T1 sequence (P25095 whole entry): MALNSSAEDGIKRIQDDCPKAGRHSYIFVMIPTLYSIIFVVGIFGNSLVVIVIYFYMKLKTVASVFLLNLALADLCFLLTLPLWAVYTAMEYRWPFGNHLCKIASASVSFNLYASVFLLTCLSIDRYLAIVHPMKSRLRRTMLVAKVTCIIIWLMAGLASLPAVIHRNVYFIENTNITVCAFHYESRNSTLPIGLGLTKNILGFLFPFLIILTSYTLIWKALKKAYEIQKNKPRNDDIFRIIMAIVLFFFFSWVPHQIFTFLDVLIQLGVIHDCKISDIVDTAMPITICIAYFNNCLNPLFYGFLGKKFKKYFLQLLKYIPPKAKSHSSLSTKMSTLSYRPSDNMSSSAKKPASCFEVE
Assay: Displacement of [125I]-Ang II from Angiotensin 2 type-1A receptor in rat vascular smooth muscle cells after 150 mins by gamma counting method
Outline: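 Rat vascular smooth muscle cells (passages 3–6) were seeded at 10⁶ cells/well and grown at 37 °C in 5% CO₂. Nonspecific binding was taken with 1 µM Ang II. Cells were washed three times, lysed 10 min in 0.1 M NaOH, and bound radioactivity was gamma counted.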

IC50	Ki	Structure (SMILES)
5.94 nM	4.3 nM	CCCCc1nc(Cl)c(CO)n1Cc1ccc(-c2ccccc2-c2noc(=O)[nH]2)cc1
4.32 nM	3.13 nM	CCCCc1nc(Cl)c(C=O)n1Cc1ccc(-c2ccccc2-c2noc(=O)[nH]2)cc1
